# Measured values from ChEMBL document CHEMBL3739417, “Synthesis and biological evaluation of novel 4,5-disubstituted 2H-1,2,3-triazoles as cis-constrained analogues of combretastatin A-4” (2015).
# Columns and labels:
# Type in all cases: functional
# U-251 = assay: Growth inhibition of human U251 cells after 48 hrs by sulforhodamine B assay; settings: U-251, 48 h
# Outline: (§1)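 NCI-60 panel screen by SRB assay (Rubinstein method). Percentage growth taken from optical density of SRB colour, read before and 48 hrs after exposure to compound or vehicle control. All analogues first screened at 10^-5 M. Analogues giving 60% growth inhibition at that level in at least eight lines then went to a five-concentration dose-response study.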
# [1] = Growth inhibition of human DU145 cells after 48 hrs by sulforhodamine B assay; settings: DU-145, 48 h; outline: as §1
# [2] = Growth inhibition of human HCT116 cells after 48 hrs by sulforhodamine B assay; settings: HCT-116, 48 h; outline: as §1
# [3] = Growth inhibition of human SF268 cells after 48 hrs by sulforhodamine B assay; settings: SF-268, 48 h; outline: as §1
# [4] = Growth inhibition of human MOLT4 cells after 48 hrs by sulforhodamine B assay; settings: MOLT-4, 48 h; outline: as §1
# ACHN = assay: Growth inhibition of human ACHN cells after 48 hrs by sulforhodamine B assay; outline: as §1
# MDA-MB-435 = assay: Growth inhibition of human MDA-MB-435 cells after 48 hrs by sulforhodamine B assay; settings: MDA-MB-435, 48 h
# Outline: (§2)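 NCI-60 sulforhodamine B screen. Compounds were first tested at a single dose of 10⁻⁵ M; hits, defined as ≥60% growth inhibition in at least eight lines, went on to a five-concentration dose–response. SRB optical density was read before and 48 h after exposure to compound or vehicle. Percentage growth was calculated from OD.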
# NCI-H460 = assay: Growth inhibition of human NCI-H460 cells after 48 hrs by sulforhodamine B assay; settings: NCI-H460, 48 h; outline: as §1
# [5] = Growth inhibition of human NCI-ADR-RES cells after 48 hrs by sulforhodamine B assay; outline: as §1
# [6] = Growth inhibition of human RPMI8226 cells after 48 hrs by sulforhodamine B assay; settings: RPMI-8226, 48 h; outline: as §1
# [7] = Growth inhibition of human SW620 cells after 48 hrs by sulforhodamine B assay; settings: SW-620, 48 h; outline: as §1
# [8] = Growth inhibition of human LOXIMVI cells after 48 hrs by sulforhodamine B assay; settings: LOX IMVI; outline: as §1
# [9] = Growth inhibition of human HOP62 cells after 48 hrs by sulforhodamine B assay; settings: HOP-62, 48 h; outline: as §1
# SK-MEL-5 = assay: Growth inhibition of human SK-MEL-5 cells after 48 hrs by sulforhodamine B assay; settings: SK-MEL-5, 48 h; outline: as §1
# [10] = Growth inhibition of human HCC2998 cells after 48 hrs by sulforhodamine B assay; settings: HCC 2998, 48 h; outline: as §1
# HT-29 = assay: Growth inhibition of human HT-29 cells after 48 hrs by sulforhodamine B assay; settings: HT-29, 48 h; outline: as §1
# A549 = assay: Growth inhibition of human A549/ATCC cells after 48 hrs by sulforhodamine B assay; settings: A549, 48 h; outline: as §1
# [11] = Growth inhibition of human SKOV3 cells after 48 hrs by sulforhodamine B assay; settings: SK-OV-3, 48 h; outline: as §1
# [12] = Growth inhibition of human SF295 cells after 48 hrs by sulforhodamine B assay; settings: SF-295, 48 h; outline: as §1
# SR = assay: Growth inhibition of human SR cells after 48 hrs by sulforhodamine B assay; outline: as §1
# [13] = Growth inhibition of human OVCAR3 cells after 48 hrs by sulforhodamine B assay; settings: OVCAR-3, 48 h; outline: as §2
# [14] = Growth inhibition of human SNB75 cells after 48 hrs by sulforhodamine B assay; settings: SNB-75, 48 h; outline: as §1
# A498 = assay: Growth inhibition of human A498 cells after 48 hrs by sulforhodamine B assay; settings: A498, 48 h; outline: as §2
# [15] = Growth inhibition of human HOP92 cells after 48 hrs by sulforhodamine B assay; settings: HOP-92, 48 h; outline: as §1
# CCRF-CEM = assay: Growth inhibition of human CCRF-CEM cells after 48 hrs by sulforhodamine B assay; outline: as §1
# MDA-MB-468 = assay: Growth inhibition of human MDA-MB-468 cells after 48 hrs by sulforhodamine B assay; settings: MDA-MB-468, 48 h; outline: as §1
# KM12 = assay: Growth inhibition of human KM12 cells after 48 hrs by sulforhodamine B assay; settings: KM12, 48 h; outline: as §1
# SK-MEL-2 = assay: Growth inhibition of human SK-MEL-2 cells after 48 hrs by sulforhodamine B assay; settings: SK-MEL-2, 48 h; outline: as §1
# NCI-H23 = assay: Growth inhibition of human NCI-H23 cells after 48 hrs by sulforhodamine B assay; settings: NCI-H23, 48 h; outline: as §1
# CAKI-1 = assay: Growth inhibition of human CAKI-1 cells after 48 hrs by sulforhodamine B assay; settings: CAKI-1, 48 h; outline: as §1
# MCF7 = assay: Growth inhibition of human MCF7 cells after 48 hrs by sulforhodamine B assay; settings: MCF7, 48 h; outline: as §1
# [16] = Growth inhibition of human PC3 cells after 48 hrs by sulforhodamine B assay; settings: PC-3, 48 h; outline: as §1
# [17] = Growth inhibition of human UO31 cells after 48 hrs by sulforhodamine B assay; settings: UO-31, 48 h; outline: as §1
# [18] = Growth inhibition of human IGROV1 cells after 48 hrs by sulforhodamine B assay; settings: IGROV-1, 48 h; outline: as §1
# MDA-MB-231 = assay: Growth inhibition of human MDA-MB-231 cells after 48 hrs by sulforhodamine B assay; settings: MDA-MB-231, 48 h; outline: as §1
# [19] = Growth inhibition of human HCT15 cells after 48 hrs by sulforhodamine B assay; settings: HCT-15, 48 h; outline: as §1
# K562 = assay: Growth inhibition of human K562 cells after 48 hrs by sulforhodamine B assay; settings: K562, 48 h; outline: as §1
# [20] = read-out: LD50 (the source's name)
smiles,measurement,setting,value
COc1cc(-c2n[nH]nc2-c2ccc3c(c2)OCO3)cc(OC)c1OC,GI50,U-251,300 nM
same,CC50,U-251; [20],> 100000 nM
same,GI50,[1],350 nM
same,CC50,[1]; [20],> 100000 nM
same,GI50,[2],180 nM
same,CC50,[2]; [20],> 100000 nM
same,GI50,[3],> 100000 nM
same,CC50,[3]; [20],> 100000 nM
same,GI50,[4],570 nM
same,CC50,[4]; [20],> 100000 nM
same,GI50,ACHN,710 nM
same,CC50,ACHN; [20],> 100000 nM
same,GI50,MDA-MB-435,90 nM
same,LC50 (concentration killing 50% of cells),MDA-MB-435; read-out: LD50,> 100000 nM
same,GI50,NCI-H460,340 nM
same,CC50,NCI-H460; [20],> 100000 nM
same,GI50,[5],80 nM
same,CC50,[5]; [20],> 100000 nM
same,GI50,[6],330 nM
same,CC50,[6]; [20],> 100000 nM
same,GI50,[7],110 nM
same,LD50 (concentration killing 50% of cells),[7],> 100 µM
same,GI50,[8],550 nM
same,CC50,[8]; [20],> 100000 nM
same,GI50,[9],340 nM
same,LC50 (concentration killing 50% of cells),[9]; read-out: LD50,> 100000 nM
same,GI50,SK-MEL-5,> 100000 nM
same,CC50,SK-MEL-5; [20],> 100000 nM
same,GI50,[10],> 100000 nM
same,CC50,[10]; [20],> 100000 nM
same,GI50,HT-29,390 nM
same,LC50 (concentration killing 50% of cells),HT-29; read-out: LD50,> 100000 nM
same,GI50,A549,290 nM
same,CC50,A549; [20],> 100000 nM
same,GI50,[11],490 nM
same,LC50 (concentration killing 50% of cells),[11]; read-out: LD50,> 100000 nM
same,GI50,[12],100 nM
same,CC50,[12]; [20],> 100000 nM
same,GI50,SR,40 nM
same,LC50 (concentration giving 50% net cell kill),SR; read-out: LD50,> 100000 nM
same,GI50,[13],430 nM
same,LC50 (concentration giving 50% net cell kill),[13]; read-out: LD50,> 100000 nM
same,GI50,[14],80 nM
same,CC50,[14]; [20],> 100000 nM
same,GI50,A498,340 nM
same,LC50 (50% net cell kill),A498; read-out: LD50,> 100000 nM
same,GI50,[15],120 nM
same,CC50,[15]; [20],> 100000 nM
same,GI50,CCRF-CEM,280 nM
same,LC50 (concentration killing 50% of cells),CCRF-CEM; read-out: LD50,> 100000 nM
same,GI50,MDA-MB-468,230 nM
same,CC50,MDA-MB-468; [20],> 100000 nM
same,GI50,KM12,70 nM
same,LC50 (concentration killing 50% of cells),KM12; read-out: LD50,> 100000 nM
same,GI50,SK-MEL-2,20 nM
same,CC50,SK-MEL-2; [20],> 100000 nM
same,GI50,NCI-H23,770 nM
same,LC50 (concentration giving 50% cell kill),NCI-H23; read-out: LD50,> 100000 nM
same,GI50,CAKI-1,320 nM
same,CC50,CAKI-1; [20],> 100000 nM
same,GI50,MCF7,80 nM
same,CC50,MCF7; [20],> 100000 nM
same,GI50,[16],260 nM
same,CC50,[16]; [20],> 100000 nM
same,GI50,[17],660 nM
same,LC50 (concentration killing 50% of cells),[17]; read-out: LD50,> 100000 nM
same,GI50,[18],> 100000 nM
same,CC50,[18]; [20],> 100000 nM
same,GI50,MDA-MB-231,530 nM
same,CC50,MDA-MB-231; [20],> 100000 nM
same,GI50,[19],130 nM
same,CC50,[19]; [20],> 100000 nM
same,GI50,K562,50 nM
same,CC50,K562; [20],> 100000 nM
